Source: ChEMBL document CHEMBL1121933 (1982)

Tests used:
Oryctolagus cuniculus [1] = organism: Oryctolagus cuniculus; experiment: Intrinsic activity was measured on the rabbit mesenteric vein.; format: functional
Method in brief: (§1)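 Rabbit mesenteric vein from rabbits killed by stunning and exsanguination. Concentration-response curves built by consecutive drug additions to the bath fluid.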

Cavia porcellus [2] = organism: Cavia porcellus; experiment: Intrinsic activity was measured on the guinea pig ileum.; format: functional
Method in brief: (§2)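 Guinea pig ileum (animals 200-400 g, both sexes) from animals killed by stunning and exsanguination. Concentration-response curves built by consecutive additions of drug to the bath.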

Canis familiaris [3] = organism: Canis familiaris; experiment: Relative affinity compared to substance P was measured in the dog carotid artery.; format: functional, Canis lupus familiaris
Cavia porcellus [4] = organism: Cavia porcellus; experiment: Relative affinity compared to substance P was measured in guinea pig ileum.; format: functional; method in brief: as §2
Oryctolagus cuniculus [5] = organism: Oryctolagus cuniculus; experiment: Apparent affinity was measured on the rabbit mesenteric vein.; format: functional; method in brief: as §1
Canis familiaris [6] = organism: Canis familiaris; experiment: Apparent affinity was measured on the dog carotid artery.; format: functional, Canis lupus familiaris
Cavia porcellus [7] = organism: Cavia porcellus; experiment: Apparent affinity was measured on the guinea pig ileum.; format: functional; method in brief: as §2
Canis familiaris [8] = organism: Canis familiaris; experiment: Intrinsic activity was measured on the dog carotid artery.; format: functional, Canis lupus familiaris
Oryctolagus cuniculus [9] = organism: Oryctolagus cuniculus; experiment: Relative affinity compared to substance P was measured in rabbit mesenteric vein.; format: functional; method in brief: as §1
Rattus norvegicus = experiment: Relative potency compared substance P - change in blood pressure in anesthetized rat.; format: functional
Method in brief: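 Rats 200-250 g, anesthetized with urethane (1.4 g/kg, sc). Peptides injected into the jugular vein. Blood pressure recorded directly via a cannula in the right carotid artery with a mercury manometer on a kymograph-driven smoked drum.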

COc1ccc(C[C@H](NC(=O)[C@H](Cc2ccccc2)NC(=O)[C@H](CCC(N)=O)NC(=O)[C@H](CCC(N)=O)NC(=O)[C@@H]2CCCN2C(=O)[C@H](CCCCN)NC(=O)[C@@H]2CCCN2C(=O)[C@@H](N)CCCN=C(N)N)C(=O)NCC(=O)N[C@@H](CC(C)C)C(=O)N[C@@H](CCSC)C(N)=O)cc1
Alphax10E (Oryctolagus cuniculus [1]): 1 | Alphax10E (Cavia porcellus [2]): 1 | RA (Canis familiaris [3]): 95 | RA (Cavia porcellus [4]): 100 | pD2 (Oryctolagus cuniculus [5]): 7.55 | pD2 (Canis familiaris [6]): 9.98 | pD2 (Cavia porcellus [7]): 8.78 | Alphax10E (Canis familiaris [8]): 1 | RA (Oryctolagus cuniculus [9]): 100 | RP (Rattus norvegicus): 100

CSCC[C@H](NC(=O)[C@H](CC(C)C)NC(=O)CNC(=O)[C@H](CC(C)C)NC(=O)[C@H](Cc1ccccc1)NC(=O)[C@H](CCC(N)=O)NC(=O)[C@H](CCC(N)=O)NC(=O)[C@@H]1CCCN1C(=O)[C@H](CCCCN)NC(=O)[C@@H]1CCCN1C(=O)[C@@H](N)CCCN=C(N)N)C(N)=O
Alphax10E (Oryctolagus cuniculus [1]): 0.8 | Alphax10E (Cavia porcellus [2]): 1 | RA (Canis familiaris [3]): 64 | RA (Cavia porcellus [4]): 68 | pD2 (Oryctolagus cuniculus [5]): 6.92 | pD2 (Canis familiaris [6]): 9.81 | pD2 (Cavia porcellus [7]): 8.61 | Alphax10E (Canis familiaris [8]): 1 | RA (Oryctolagus cuniculus [9]): 23.6 | RP (Rattus norvegicus): 70

H-RPKPQQFGGFM-NH2
RA (Canis familiaris [3]): 0.2 | RA (Cavia porcellus [4]): <0.1 | pD2 (Canis familiaris [6]): 7.33 | pD2 (Cavia porcellus [7]): 5.31 | Alphax10E (Canis familiaris [8]): 1 | RA (Oryctolagus cuniculus [9]): <0.1 | RP (Rattus norvegicus): 0.07

CC[C@H](C)[C@H](NC(=O)[C@H](Cc1ccccc1)NC(=O)[C@H](CCC(N)=O)NC(=O)[C@H](CCC(N)=O)NC(=O)[C@@H]1CCCN1C(=O)[C@H](CCCCN)NC(=O)[C@@H]1CCCN1C(=O)[C@@H](N)CCCN=C(N)N)C(=O)NCC(=O)N[C@@H](CC(C)C)C(=O)N[C@@H](CCSC)C(N)=O
Alphax10E (Oryctolagus cuniculus [1]): 1 | Alphax10E (Cavia porcellus [2]): 1 | RA (Cavia porcellus [4]): 100 | pD2 (Oryctolagus cuniculus [5]): 7.55 | pD2 (Cavia porcellus [7]): 8.78 | RA (Oryctolagus cuniculus [9]): 100 | RP (Rattus norvegicus): 100

H-RPKPQQLLGLM-NH2
RA (Canis familiaris [3]): <0.1 | RA (Cavia porcellus [4]): <0.1 | pD2 (Canis familiaris [6]): 6.38 | pD2 (Cavia porcellus [7]): 5.29 | Alphax10E (Canis familiaris [8]): 1 | RA (Oryctolagus cuniculus [9]): <0.01 | RP (Rattus norvegicus): 0.2

CSCC[C@H](NC(=O)[C@H](CC(C)C)NC(=O)CNC(=O)[C@H](Cc1ccccc1)NC(=O)[C@@H](Cc1c[nH]c2ccccc12)NC(=O)[C@H](CCC(N)=O)NC(=O)[C@H](CCC(N)=O)NC(=O)[C@@H]1CCCN1C(=O)[C@H](CCCCN)NC(=O)[C@@H]1CCCN1C(=O)[C@@H](N)CCCN=C(N)N)C(N)=O
Alphax10E (Cavia porcellus [2]): 1 | RA (Canis familiaris [3]): 0.2 | RA (Cavia porcellus [4]): 0.2 | pD2 (Canis familiaris [6]): 7.33 | pD2 (Cavia porcellus [7]): 5.9 | Alphax10E (Canis familiaris [8]): 1 | RA (Oryctolagus cuniculus [9]): <0.1 | RP (Rattus norvegicus): 0.2

COc1ccc(C[C@H](NC(=O)[C@H](CCC(N)=O)NC(=O)[C@H](CCC(N)=O)NC(=O)[C@@H]2CCCN2C(=O)[C@H](CCCCN)NC(=O)[C@@H]2CCCN2C(=O)[C@@H](N)CCCN=C(N)N)C(=O)N[C@@H](Cc2ccccc2)C(=O)NCC(=O)N[C@@H](CC(C)C)C(=O)N[C@@H](CCSC)C(N)=O)cc1
Alphax10E (Oryctolagus cuniculus [1]): 0.8 | Alphax10E (Cavia porcellus [2]): 1 | RA (Cavia porcellus [4]): 31 | pD2 (Oryctolagus cuniculus [5]): 6.87 | pD2 (Cavia porcellus [7]): 8.27 | RA (Oryctolagus cuniculus [9]): 20.5 | RP (Rattus norvegicus): 31

CSCC[C@H](NC(=O)[C@H](CC(C)C)NC(=O)CNC(=O)[C@H](Cc1ccccc1)NC(=O)[C@H](CC1CCCCC1)NC(=O)[C@H](CCC(N)=O)NC(=O)[C@H](CCC(N)=O)NC(=O)[C@@H]1CCCN1C(=O)[C@H](CCCCN)NC(=O)[C@@H]1CCCN1C(=O)[C@@H](N)CCCN=C(N)N)C(N)=O
Alphax10E (Oryctolagus cuniculus [1]): 0.8 | Alphax10E (Cavia porcellus [2]): 1 | RA (Canis familiaris [3]): 6.4 | RA (Cavia porcellus [4]): 20 | pD2 (Oryctolagus cuniculus [5]): 6.66 | pD2 (Canis familiaris [6]): 8.8 | pD2 (Cavia porcellus [7]): 8.08 | Alphax10E (Canis familiaris [8]): 1 | RA (Oryctolagus cuniculus [9]): 13.2 | RP (Rattus norvegicus): 21

CSCC[C@H](NC(=O)[C@H](CC(C)C)NC(=O)CNC(=O)[C@H](CC1CCCCC1)NC(=O)[C@H](Cc1ccccc1)NC(=O)[C@H](CCC(N)=O)NC(=O)[C@H](CCC(N)=O)NC(=O)[C@@H]1CCCN1C(=O)[C@H](CCCCN)NC(=O)[C@@H]1CCCN1C(=O)[C@@H](N)CCCN=C(N)N)C(N)=O
Alphax10E (Oryctolagus cuniculus [1]): 1 | Alphax10E (Cavia porcellus [2]): 1 | RA (Cavia porcellus [4]): 100 | pD2 (Oryctolagus cuniculus [5]): 7.55 | pD2 (Cavia porcellus [7]): 8.78 | RA (Oryctolagus cuniculus [9]): 100 | RP (Rattus norvegicus): 100

CSCC[C@H](NC(=O)[C@H](CC(C)C)NC(=O)CNC(=O)[C@H](Cc1ccccc1)NC(=O)[C@H](CC(C)C)NC(=O)[C@H](CCC(N)=O)NC(=O)[C@H](CCC(N)=O)NC(=O)[C@@H]1CCCN1C(=O)[C@H](CCCCN)NC(=O)[C@@H]1CCCN1C(=O)[C@@H](N)CCCN=C(N)N)C(N)=O
Alphax10E (Cavia porcellus [2]): 1 | RA (Canis familiaris [3]): 0.4 | RA (Cavia porcellus [4]): 2.3 | pD2 (Oryctolagus cuniculus [5]): 5.66 | pD2 (Canis familiaris [6]): 7.64 | pD2 (Cavia porcellus [7]): 7.15 | Alphax10E (Canis familiaris [8]): 1 | RA (Oryctolagus cuniculus [9]): 1.3 | RP (Rattus norvegicus): 0.8

CSCC[C@H](NC(=O)[C@H](CC(C)C)NC(=O)[C@@H](CC(C)C)NC(=O)[C@H](Cc1ccccc1)NC(=O)[C@H](Cc1ccccc1)NC(=O)[C@H](CCC(N)=O)NC(=O)[C@H](CCC(N)=O)NC(=O)[C@@H]1CCCN1C(=O)[C@H](CCCCN)NC(=O)[C@@H]1CCCN1C(=O)[C@@H](N)CCCN=C(N)N)C(N)=O
Alphax10E (Cavia porcellus [2]): 1 | RA (Canis familiaris [3]): 0.3 | RA (Cavia porcellus [4]): 2.7 | pD2 (Oryctolagus cuniculus [5]): 5.11 | pD2 (Canis familiaris [6]): 7.49 | pD2 (Cavia porcellus [7]): 7.21 | Alphax10E (Canis familiaris [8]): 1 | RA (Oryctolagus cuniculus [9]): 0.4 | RP (Rattus norvegicus): 0.7

CSCC[C@H](NC(=O)[C@H](Cc1ccccc1)NC(=O)CNC(=O)[C@@H](C)NC(=O)[C@H](Cc1ccccc1)NC(=O)[C@H](CCC(N)=O)NC(=O)[C@H](CCC(N)=O)NC(=O)[C@@H]1CCCN1C(=O)[C@H](CCCCN)NC(=O)[C@@H]1CCCN1C(=O)[C@@H](N)CCCN=C(N)N)C(N)=O
RA (Canis familiaris [3]): 1.4 | RA (Cavia porcellus [4]): <0.01 | pD2 (Canis familiaris [6]): 8.15 | pD2 (Cavia porcellus [7]): 4.73 | Alphax10E (Canis familiaris [8]): 1 | RA (Oryctolagus cuniculus [9]): <0.1 | RP (Rattus norvegicus): 0.09

CSCC[C@H](NC(=O)[C@H](CC(C)C)NC(=O)[C@@H](Cc1ccccc1)NC(=O)[C@@H](CC(C)C)NC(=O)[C@H](Cc1ccccc1)NC(=O)[C@H](CCC(N)=O)NC(=O)[C@H](CCC(N)=O)NC(=O)[C@@H]1CCCN1C(=O)[C@H](CCCCN)NC(=O)[C@@H]1CCCN1C(=O)[C@@H](N)CCCN=C(N)N)C(N)=O
RA (Canis familiaris [3]): 0.8 | RA (Cavia porcellus [4]): 1.2 | pD2 (Canis familiaris [6]): 7.89 | pD2 (Cavia porcellus [7]): 6.83 | Alphax10E (Canis familiaris [8]): 1 | RA (Oryctolagus cuniculus [9]): <0.01 | RP (Rattus norvegicus): 1.3

CSCC[C@H](NC(=O)[C@H](CC(C)C)NC(=O)CNC(=O)[C@@H](Cc1c[nH]c2ccccc12)NC(=O)[C@H](Cc1ccccc1)NC(=O)[C@H](CCC(N)=O)NC(=O)[C@H](CCC(N)=O)NC(=O)[C@@H]1CCCN1C(=O)[C@H](CCCCN)NC(=O)[C@@H]1CCCN1C(=O)[C@@H](N)CCCN=C(N)N)C(N)=O
Alphax10E (Cavia porcellus [2]): 1 | RA (Canis familiaris [3]): 0.2 | RA (Cavia porcellus [4]): 0.8 | pD2 (Oryctolagus cuniculus [5]): 4.92 | pD2 (Canis familiaris [6]): 7.12 | pD2 (Cavia porcellus [7]): 6.68 | Alphax10E (Canis familiaris [8]): 1 | RA (Oryctolagus cuniculus [9]): 0.3 | RP (Rattus norvegicus): 0.8

CSCC[C@H](NC(=O)[C@H](CC(C)C)NC(=O)CNC(=O)[C@H](Cc1ccccc1)NC(=O)[C@H](Cc1c[nH]c2ccccc12)NC(=O)[C@H](CCC(N)=O)NC(=O)[C@H](CCC(N)=O)NC(=O)[C@@H]1CCCN1C(=O)[C@H](CCCCN)NC(=O)[C@@H]1CCCN1C(=O)[C@@H](N)CCCN=C(N)N)C(N)=O
Alphax10E (Cavia porcellus [2]): 1 | RA (Canis familiaris [3]): 37.1 | RA (Cavia porcellus [4]): 39.7 | pD2 (Oryctolagus cuniculus [5]): 6.55 | pD2 (Canis familiaris [6]): 9.56 | pD2 (Cavia porcellus [7]): 8.38 | Alphax10E (Canis familiaris [8]): 1 | RA (Oryctolagus cuniculus [9]): 10 | RP (Rattus norvegicus): 51
